The results in this text go back to ChEMBL document CHEMBL4138313 (J Med Chem, 2018).

The nature of series [1]: Cytotoxicity against human BRCA1-deficient UWB1.289 cells assessed as reduction in cell viability after 4 to 7 days by cell-titer glo assay. It counts as cell-based.
Series [2] has as its system MEF. Kind of series: Cytotoxicity against mouse wild type MEF cells assessed as reduction in cell viability at 0.016 to 100 uM after 4 to 7 days by cell-titer glo assay. It counts as cell-based. The method, boiled down: (§1)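 Cells kept at 37 °C, 5% CO2, 15% O2 in RPMI 1640 with 10% FBS and 1% penicillin/streptomycin. Seeded at 1,000 cells/well and dosed 24 h later at 100–0.016 µM. Exposure lasted 4–7 days, then viability was read by CellTiter Glo luminescence. Signal was normalized to percent survival against the mean of vehicle controls. Three repeat experiments.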

Series [3] in a line: Cytotoxicity against human OVCAR8 cells assessed as cell survival at 10 uM after 4 to 7 days by cell-titer glo assay. It counts as cell-based, OVCAR-8. As to conditions: OVCAR8 cells, read-out: Activity.
Series [4] has as its system MEF. The series can be described thus: Cytotoxicity against mouse PARP2 deficient MEF cells expressing PARP1 assessed as reduction in cell viability after 4 to 7 days by cell-titer glo assay. It counts as cell-based.
The nature of series [5]: Cytotoxicity against human BRCA1-restored UWB1.289 cells assessed as reduction in cell viability after 4 to 7 days by cell-titer glo assay. It counts as cell-based.
Series [6] is described as follows: Safety index, ratio compound EC50 to olaparib EC50 for BRCA1 deficient human UWB1.289 cells. As to conditions: BRCA1-deficient UWB1.289 cells, read-out: Ratio EC50. It counts as ADME. The gist of the method:
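UWB1.289 cells were grown in 1:1 MEGM (bullet kit) and RPMI 1640 with 10% FBS and 1% pen/strep, at 37 °C, 5% CO2 and 15% O2. Cells were seeded at 1,000 cells/well and dosed after 24 h at 100–0.016 µM for 4–7 days. Viability was read by CellTiter-Glo luminescence and normalised to the vehicle mean.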

For series [7], the system named is MEF. The series can be described thus: Cytotoxicity against mouse PARP1 deficient MEF cells assessed as reduction in cell viability at 0.016 to 100 uM after 4 to 7 days by cell-titer glo assay. It counts as cell-based. The method, boiled down:
as §1

Series [8] has as its target T1, Poly [ADP-ribose] polymerase 1 (Homo sapiens, UniProt P09874). Kind of series: Inhibition of PARP1 (unknown origin) at 10 uM. The gist of the method: (§2)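 Run by an outside contractor using PARP or TNKS kit protocols, in duplicate, at room temperature for 1 h in histone-coated wells. The Tris·HCl pH 8.0 reaction buffer held NAD+, biotinylated NAD+, activated DNA, enzyme and compound. Streptavidin-HRP was then added for 30 min at room temperature, followed by developer reagents and a luminescence read.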

Series [9] deals with T2, Poly [ADP-ribose] polymerase tankyrase-1 (Homo sapiens, UniProt O95271).
T2 sequence (O95271 whole entry): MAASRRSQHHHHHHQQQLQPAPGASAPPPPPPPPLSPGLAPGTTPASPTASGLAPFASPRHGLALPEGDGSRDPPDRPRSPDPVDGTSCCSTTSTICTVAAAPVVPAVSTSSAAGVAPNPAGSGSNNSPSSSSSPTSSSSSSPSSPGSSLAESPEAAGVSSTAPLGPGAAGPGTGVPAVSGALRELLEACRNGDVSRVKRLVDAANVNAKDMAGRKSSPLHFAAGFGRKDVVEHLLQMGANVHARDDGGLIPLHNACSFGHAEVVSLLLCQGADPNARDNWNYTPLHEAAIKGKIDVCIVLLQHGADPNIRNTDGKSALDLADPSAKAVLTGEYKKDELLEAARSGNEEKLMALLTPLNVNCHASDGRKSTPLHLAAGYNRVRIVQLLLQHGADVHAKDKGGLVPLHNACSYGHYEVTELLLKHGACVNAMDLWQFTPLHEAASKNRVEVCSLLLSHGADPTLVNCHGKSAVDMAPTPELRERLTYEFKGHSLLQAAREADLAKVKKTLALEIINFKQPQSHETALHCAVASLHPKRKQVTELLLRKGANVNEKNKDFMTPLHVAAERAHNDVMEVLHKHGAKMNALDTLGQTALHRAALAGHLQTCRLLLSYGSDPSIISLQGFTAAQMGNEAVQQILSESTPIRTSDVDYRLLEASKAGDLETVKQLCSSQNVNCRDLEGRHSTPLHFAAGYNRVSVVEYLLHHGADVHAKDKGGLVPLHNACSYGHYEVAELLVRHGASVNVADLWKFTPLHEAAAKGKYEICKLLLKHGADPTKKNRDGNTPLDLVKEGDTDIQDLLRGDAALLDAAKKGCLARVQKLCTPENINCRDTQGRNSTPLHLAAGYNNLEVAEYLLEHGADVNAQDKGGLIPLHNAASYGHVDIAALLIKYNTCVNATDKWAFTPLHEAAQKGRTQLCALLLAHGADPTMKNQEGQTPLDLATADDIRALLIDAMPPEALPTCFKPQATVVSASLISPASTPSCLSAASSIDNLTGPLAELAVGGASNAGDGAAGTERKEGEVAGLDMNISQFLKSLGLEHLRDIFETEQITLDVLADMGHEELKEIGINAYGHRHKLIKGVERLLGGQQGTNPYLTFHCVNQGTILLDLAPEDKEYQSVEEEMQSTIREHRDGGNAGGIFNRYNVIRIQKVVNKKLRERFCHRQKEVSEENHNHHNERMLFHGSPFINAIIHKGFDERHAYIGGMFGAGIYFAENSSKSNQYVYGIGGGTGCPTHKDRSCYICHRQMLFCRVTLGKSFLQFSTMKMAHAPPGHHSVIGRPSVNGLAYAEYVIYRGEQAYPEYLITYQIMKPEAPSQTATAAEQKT
Kind of series: Inhibition of human N-terminal GST-tagged TNKS1 (1001 to 1327 residues) expressed in baculovirus infected sf9 cells using histone as substrate after 1 hr by streptavidin-horseradish peroxidase-based luminescence assay.

In series [10] the test system is MEF. Kind of series: Cytotoxicity against mouse wild type MEF cells assessed as reduction in cell viability after 4 to 7 days by cell-titer glo assay. It counts as cell-based.
For series [11], the target named is T3, Poly [ADP-ribose] polymerase tankyrase-2 (Homo sapiens, UniProt Q9H2K2).
T3 sequence (Q9H2K2 whole entry): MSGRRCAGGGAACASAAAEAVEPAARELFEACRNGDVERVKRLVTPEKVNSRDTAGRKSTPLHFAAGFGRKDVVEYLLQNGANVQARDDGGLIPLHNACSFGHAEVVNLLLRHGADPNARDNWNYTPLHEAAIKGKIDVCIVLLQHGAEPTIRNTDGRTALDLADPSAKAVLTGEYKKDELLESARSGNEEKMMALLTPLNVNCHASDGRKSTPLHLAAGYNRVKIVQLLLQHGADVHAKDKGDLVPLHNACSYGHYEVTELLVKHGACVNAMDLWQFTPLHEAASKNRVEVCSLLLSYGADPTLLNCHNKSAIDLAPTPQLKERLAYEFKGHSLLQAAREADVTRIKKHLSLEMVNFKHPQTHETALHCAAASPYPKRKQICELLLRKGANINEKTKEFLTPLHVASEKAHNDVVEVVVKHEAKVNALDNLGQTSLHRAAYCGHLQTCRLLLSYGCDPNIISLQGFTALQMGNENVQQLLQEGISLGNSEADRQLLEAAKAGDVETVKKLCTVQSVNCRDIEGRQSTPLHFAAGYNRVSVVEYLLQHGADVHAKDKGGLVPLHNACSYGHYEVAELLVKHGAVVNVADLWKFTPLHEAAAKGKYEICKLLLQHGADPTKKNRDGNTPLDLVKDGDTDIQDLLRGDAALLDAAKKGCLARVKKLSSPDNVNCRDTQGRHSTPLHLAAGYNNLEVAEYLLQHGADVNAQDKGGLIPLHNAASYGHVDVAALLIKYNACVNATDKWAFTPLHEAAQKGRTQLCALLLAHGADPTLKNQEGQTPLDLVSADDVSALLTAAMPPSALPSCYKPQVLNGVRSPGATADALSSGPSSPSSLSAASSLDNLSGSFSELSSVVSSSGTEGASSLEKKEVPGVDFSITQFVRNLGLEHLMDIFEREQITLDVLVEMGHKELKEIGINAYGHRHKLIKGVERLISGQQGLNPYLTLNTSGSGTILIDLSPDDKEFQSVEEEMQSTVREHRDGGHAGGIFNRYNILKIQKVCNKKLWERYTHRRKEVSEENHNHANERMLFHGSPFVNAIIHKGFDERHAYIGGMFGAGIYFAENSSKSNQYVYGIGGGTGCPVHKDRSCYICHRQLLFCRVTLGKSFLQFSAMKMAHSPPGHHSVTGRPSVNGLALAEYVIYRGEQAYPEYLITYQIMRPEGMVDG
The series can be described thus: Inhibition of human N-terminal GST-tagged TNKS2 (667 to 1166 residues) expressed in baculovirus infected sf9 cells using histone as substrate after 1 hr by streptavidin-horseradish peroxidase-based luminescence assay.

Series [12] deals with MEF. Kind of series: Cytotoxicity against mouse PARP1 deficient MEF cells assessed as reduction in cell viability after 4 to 7 days by cell-titer glo assay. It counts as cell-based.
For series [13], the target named is T4, Poly [ADP-ribose] polymerase tankyrase-2 (Homo sapiens) (UniProt Q9H2K2).
T4 sequence (whole entry): T3 sequence (Q9H2K2 whole entry)
Kind of series: Inhibition of human N-terminal GST-tagged TNKS2 (667 to 1166 residues) expressed in baculovirus infected sf9 cells at 10 uM using histone as substrate after 1 hr by streptavidin-horseradish peroxidase-based luminescence assay. The method, boiled down: as §2

In series [14] the target is T1, Poly [ADP-ribose] polymerase 1. Kind of series: Binding affinity to PARP1 in human OVCAR8 cells assessed as reduction in [125I]-KX1 binding by gamma counting analysis. It counts as cell-based.

Structures are written as SMILES. Calls of active or inactive are those of the source. The rule behind the calls is not given here.

T1 sequence (P09874 whole entry): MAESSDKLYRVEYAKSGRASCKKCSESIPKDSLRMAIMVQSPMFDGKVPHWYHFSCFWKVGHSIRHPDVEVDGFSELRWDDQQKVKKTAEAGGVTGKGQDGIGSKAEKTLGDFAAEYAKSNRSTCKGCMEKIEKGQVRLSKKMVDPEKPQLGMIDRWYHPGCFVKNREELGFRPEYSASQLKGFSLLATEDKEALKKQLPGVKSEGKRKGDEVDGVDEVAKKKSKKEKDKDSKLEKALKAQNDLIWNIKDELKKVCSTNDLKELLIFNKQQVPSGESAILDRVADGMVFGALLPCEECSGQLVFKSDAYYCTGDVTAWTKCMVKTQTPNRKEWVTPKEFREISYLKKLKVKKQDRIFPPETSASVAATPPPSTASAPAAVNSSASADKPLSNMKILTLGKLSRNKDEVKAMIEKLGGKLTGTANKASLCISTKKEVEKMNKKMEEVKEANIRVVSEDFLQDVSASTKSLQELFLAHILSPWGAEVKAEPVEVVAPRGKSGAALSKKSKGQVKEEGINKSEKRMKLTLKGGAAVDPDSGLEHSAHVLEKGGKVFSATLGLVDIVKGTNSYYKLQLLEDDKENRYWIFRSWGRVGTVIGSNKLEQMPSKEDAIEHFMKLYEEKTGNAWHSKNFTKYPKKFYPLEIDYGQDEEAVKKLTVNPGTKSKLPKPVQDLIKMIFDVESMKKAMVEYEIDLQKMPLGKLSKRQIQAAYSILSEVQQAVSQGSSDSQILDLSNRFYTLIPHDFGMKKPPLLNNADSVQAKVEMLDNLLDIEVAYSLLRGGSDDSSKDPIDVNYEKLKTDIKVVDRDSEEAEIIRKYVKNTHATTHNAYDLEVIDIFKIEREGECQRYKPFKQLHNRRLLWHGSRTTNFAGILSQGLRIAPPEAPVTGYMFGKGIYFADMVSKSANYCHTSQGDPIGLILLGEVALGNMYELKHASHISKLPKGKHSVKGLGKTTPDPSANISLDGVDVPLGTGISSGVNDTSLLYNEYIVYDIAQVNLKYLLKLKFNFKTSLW

One may read the EC50 as the midpoint of the concentration-response curve. For `O=C(c1cc(Cc2n[nH]c(=O)c3ccccc23)ccc1F)N1CC2(C1)CN(C(=O)C1CC1)C2`, the EC50 in series [1] was 1.5 µM; with MEF [4], 59.8 µM; in series [5] it was 12.1 µM. Further, the Activity in the series with MEF [2] and with MEF [7] was under 50% throughout. Also, the viability at 10 µM in [3] was 80%. Also, the selectivity ratio in series [6] was 7. Further, the inhibition result in series [8] was “Active”.
As a reminder, the IC50 is the concentration that gives 50% inhibition. Regarding `CC(C)(C)OC(=O)N1CCC2(CCN(C(=O)c3cc(Cc4n[nH]c(=O)c5ccccc45)ccc3F)C2)C1` (stereo unspecified), the EC50 was 4.2 µM in [1]; 17.2 µM with MEF [10]; 23.4 µM in the series with MEF [4]; 7.4 µM in series [5]; 46.4 µM in the series with MEF [12]. The values for the IC50 in series [9] and in [11] were 1 µM and 0.576 µM, respectively. Further, the selectivity ratio in series [6] fell in the range of 20 to 40. Besides, the inhibition entry in [13] was “Active”.
Consider `CC(C)(C)OC(=O)N1CCC2(CC1)CCN(C(=O)c1cc(Cc3n[nH]c(=O)c4ccccc34)ccc1F)CC2`, for which the EC50 came to 2.7 µM in series [1]; 16.9 µM with MEF [10]; 19.2 µM in the series with MEF [4]; 4 µM in series [5]; 43.4 µM in the series with MEF [12]. The results for the IC50 in [9] and in series [11] were 5.7 µM and 2.8 µM, respectively. Moreover, in series [6], the selectivity ratio was in the range of 20 to 40. Moreover, the inhibition result in series [13] is “Active”.
In the case of `CC(C)(C)OC(=O)N1CCC2(CC1)CCN(C(=O)c1cc(Cc3n[nH]c(=O)c4ccccc34)ccc1F)C2`, the EC50 turned out to be 8.4 µM in series [1]; 9.4 µM in the series with MEF [10]; 31.6 µM with MEF [4]; 6.2 µM in series [5]; 45.9 µM with MEF [12]. The IC50 in series [9] was 3 µM; in series [14] it was 1.1 µM; in [11], 0.953 µM. The selectivity ratio in [6] was 20 to 40. The inhibition result in series [13] is “Active”.
